Experimental data as given in ChEMBL document CHEMBL1145991 (J Med Chem, 2003).

What was measured:
Settings in all cases: Aorta
Rattus norvegicus [1] = species: Rattus norvegicus; assay: In vitro maximal vasorelaxing effect evoked on endothelium-denuded rat aortic rings was expressed as percentage contractile tension; The compound was ineffective; assay type: functional, tissue-based
Procedure, shortened: (§1)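 Thoracic aortic rings were taken from male normotensive Wistar rats (250–350 g) and equilibrated for 60 min. Rings relaxing ≥10% to ACh 10 μM after NE 1 μM precontraction were discarded. Rings were contracted with KCl 20 mM, then 3-fold increasing concentrations were added cumulatively. Efficacy is the maximal relaxation as % of KCl tone, or the response at the 0.1 mM limit concentration. Mean ± standard error of 5–10 experiments.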

Rattus norvegicus [2] = species: Rattus norvegicus; assay: In vitro vasorelaxing effect evoked on endothelium-denuded rat aortic rings expressed as half reduction of the contractile tone; The compound was ineffective; assay type: functional, tissue-based
[3] = In vitro maximal vasorelaxation of endothelium-denuded rat aortic rings, expressed as percentage contractile tension.; assay type: functional; procedure, shortened: as §1
[4] = In vitro maximal vasorelaxing effect evoked on endothelium-denuded rat aortic rings in the presence of 1 uM glibenclamide; assay type: functional
Procedure, shortened: (§2)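 Glibenclamide 1 μM was added to endothelium-denuded male Wistar rat aortic rings before the 20 mM KCl contraction. Compound was then added cumulatively in 3-fold increasing concentrations, and relaxation was expressed relative to the KCl tone. Student t test against control, P < 0.05. Mean ± standard error, 5–10 experiments.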

[5] = In vitro vasorelaxing effect evoked on endothelium-denuded rat aortic rings expressed as potency significantly different from respective control; assay type: functional, tissue-based
[6] = In vitro vasorelaxing effect evoked on endothelium-denuded rat aortic rings expressed as percentage efficacy (%) recorded in the presence of 1 uM glibenclamide
[7] = In vitro vasorelaxing effect evoked on endothelium-denuded rat aortic rings in the presence of 1 uM glibenclamide; assay type: functional, tissue-based; procedure, shortened: as §2
[8] = In vitro maximal vasorelaxing effect evoked on endothelium-denuded rat aortic rings was expressed as percentage contractile tension in the presence of 60 mM KCl
[9] = In vitro vasorelaxing effect evoked on endothelium-denuded rat aortic rings in the presence of 1 uM glibenclamide

Compound | Emax [3] | Emax [4] | IC50 [7] | Emax [8] | other results
CC(=O)N1CC(C)(C)Sc2ccc([N+](=O)[O-])cc21 |  |  |  |  | NE (Rattus norvegicus [1]): Ineffective; NE (Rattus norvegicus [2]): Ineffective
C=CCN1CC(C)(C)Sc2ccc(C(F)(F)F)cc21 | 97% |  |  |  | 
CC(=O)N1CC(C)(C)Sc2ccc(Br)cc21 | 100% |  |  |  | 
CC1(C)Oc2ccc(C#N)cc2[C@@H](N2CCCC2=O)[C@@H]1O [LEVCROMAKALIM] | 100% |  |  |  | 
CC1(C)CN(NC(=O)c2cccc(F)c2)c2cc(Br)ccc2S1 | 95% | 58% |  |  | 
CC1(C)Sc2ccc(C(F)(F)F)cc2NC1=O |  |  |  |  | IC50 [5]: 28200 nM; Emax [6]: 81%
CC(=O)NN1CC(C)(C)Sc2ccc([N+](=O)[O-])cc21 | 92% | 95% | 93.3 nM | 24% | 
CC1(C)CN(C2=CCCC2=O)c2cc(C(F)(F)F)ccc2S1 | 99% | 87% | 437 nM | 35% | 
CC1(C)CN(N2CCCCC2=O)c2cc(Br)ccc2S1 | 100% |  |  |  | 
CC1(C)CN(C2=CCCC2=O)c2cc(C#N)ccc2S1 | 95% | 100% | 69.2 nM | 18% | 
CC1(C)CN(N2CCCC2=O)c2cc([N+](=O)[O-])ccc2S1 | 91% |  |  |  | 
CC1(C)CN(N2CCCC2=O)c2cc(Br)ccc2S1(=O)=O | 100% |  |  |  | 
CC1(C)CN(N2CCCC2=O)c2cc(C#N)ccc2S1 | 98% |  |  |  | 
CC1(C)CN(C2=CCCC2=O)c2cc([N+](=O)[O-])ccc2S1 | 98% | 90% | 417 nM | 26% | 
CC1(C)CN(NC(=O)c2cccc(F)c2)c2cc([N+](=O)[O-])ccc2S1 | 91% | 93% | 302 nM | 15% | 
CC1(C)CN(N2CCCC2=O)c2cc(Br)ccc2[S+]1[O-] (stereo not drawn) | 96% |  |  |  | 
CC(=O)NN1CC(C)(C)Sc2ccc(Br)cc21 | 100% |  |  |  | 
CC1(C)CN(N2CCCC2=O)c2cc(Br)ccc2S1 | 100% | 99% | 2400 nM | 30% | 
CC1(C)CN(C2=CCCC2=O)c2cc(Br)ccc2S1 | 99% | 92% |  | 28% | IC50 [9]: 525 nM
